# According to ChEMBL document CHEMBL3352487, “Synthesis, antibacterial activity, and biological evaluation of formyl hydroxyamino derivatives as novel potent peptide deformylase inhibitors against drug-resistant bacteria” (Eur J Med Chem, 2014):
# System: Staphylococcus aureus
# Test: Antimicrobial activity against Staphylococcus aureus isolate Smith ATCC 13709 after 24 hrs by broth microdilution method
# Type: functional
# Settings: isolate Smith ATCC 13709, 24 h
# How it was run: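 Broth microdilution following NCCLS M7-A4, using ATCC strains and clinical isolates from a provincial hospital.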
smiles,measurement,value
CCCC[C@H](CN(O)C=O)C(=O)N1CC=C[C@H]1C(=O)Nc1ccc(F)c[n+]1[O-],MIC,0.25 µg/mL
